Measurements collected from several papers.
Lines come from different studies, so protocols differ. ≈ marks a conversion by molar mass, not a printed value.

C[C@@H]1[C@H](O)[C@@H](C)/C=C/C=C/C=C/C=C/C=C/C=C/C=C/[C@H](O[C@@H]2O[C@H](C)[C@@H](O)[C@H](N)[C@@H]2O)C[C@@H]2O[C@](O)(C[C@@H](O)C[C@@H](O)[C@H](O)CC[C@@H](O)C[C@@H](O)CC(=O)O[C@H]1C)C[C@H](O)[C@H]2C(=O)O — MIC (Nakaseomyces glabratus; microbial growth, broth dilution; ATCC2001; 24 h): 4 µg/mL (≈ 4.33 µM)
C=CCc1ccc(O)c(OC)c1 — MFC (Cryptococcus neoformans; microbial killing, broth dilution; clinical isolate): 400 µg/mL (≈ 2440 µM)
COC1=CC(=O)c2ccccc2C1=O — MIC (Nakaseomyces glabratus; microbial growth, broth dilution; ATCC2001; 24 h): 25 µg/mL (≈ 133 µM)
C=CC(=O)NC1CCN(c2ncc3ncnc(Nc4ccc(Oc5ccc6c(c5)ncn6C)c(C)c4)c3n2)CC1 — EC50 (SNU-182; cell growth or viability): 0.191 nM
COc1ccc(C2c3c(C)nn(-c4ccccc4)c3NN2C(=O)c2ccncc2)cc1 (centres unmarked) — MIC (Cryptococcus neoformans; microbial growth; clinical isolate): > 100 µg/mL
CO[C@]12C[C@@H](COC(=O)c3cncc(Br)c3)CN(C)[C@@H]1Cc1cn(C)c3cccc2c13 — IC50 (CNE-2; cell growth or viability, MTT; 48 h): 12900 nM
Cc1nn(-c2ccccc2)c2c1C(c1cncs1)N(C(=O)c1ccncc1)N2 (centres unmarked) — MIC (Cryptococcus neoformans; microbial growth; clinical isolate): 64 µg/mL (≈ 165 µM)
CC(C)=CCC/C(C)=C/CO — MFC (Cryptococcus neoformans; microbial killing, broth dilution; clinical isolate): 800 µg/mL (≈ 5190 µM)
Cc1nn(-c2ccccc2)c2c1C(c1ccc([N+](=O)[O-])cc1)N(C(=O)c1ccncc1)N2 (centres unmarked) — MIC (Cryptococcus neoformans; microbial growth; clinical isolate): 64 µg/mL (≈ 150 µM)
Nc1ccc(/C=C/C(=O)N2CCc3c(oc4c(-c5ccc(F)cc5)cc(-c5ccc(C(=O)N6CCC(F)(F)CC6)nn5)cc34)C2)cn1 — IC50 (ASPC1; cell growth or viability, CCK-8; 72 h): 340 nM
C=CC(=O)N1CCN(c2nc(=O)n(-c3c(C)ccnc3C(C)C)c3nc(-c4c(O)cccc4F)c(F)cc23)[C@@H](C)C1 — IC50 (NCI-H358; cell growth or viability, ATP luminescence): 44.1 nM
Clc1ccccc1C(c1ccccc1)(c1ccccc1)n1ccnc1 — MIC (Cryptococcus neoformans; microbial growth; clinical isolate): 4 µg/mL (≈ 11.6 µM)
C=C(F)C(=O)N1CCN(c2nc(OC[C@@H]3CCCN3C)nc3c2CCN(c2cccc4cccc(Cl)c24)C3)C[C@@H]1CC#N — IC50 (NCI-H358; cell growth or viability, ATP luminescence; 3D culture): 3.85 nM
COc1ccc2c(C(=O)c3c(F)c(F)c(F)c(F)c3F)c(-c3ccc(OC)c(O)c3)[nH]c2c1 — IC50 (tubulin polymerisation, inhibitor, absorbance): > 20000 nM
